# Cneo AK release: Cryptococcus neoformans cell lysis inducers, primary screen, AK release luminescence, single concentration; C. neoformans lysis, adenylate kinase release luminescence, 4 h; normalised: neutral wells 0, clomiphene wells 100; lysis activity, % at 15 µM; 360,000 tested, 0.2% active;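 active means mean lysis activity across replicates of at least 80%, whatever share of replicates individually reach that level; inactive means mean lysis activity below 80%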
#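 Assay system: Cryptococcus neoformans yeast cells / Dosing: single-point compound dose / Timing: 4 h at 37 °C static, read 1 h later / Measured by: luminescence of released adenylate kinase using an AK detection reagent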
# PDI inh: inhibitors of human PDI, primary screen, biochemical, turbidity, single point, plate reader; Protein disulfide-isomerase (Homo sapiens), P07237; PDI insulin aggregation turbidity, A650, 90 min; inhibition, % at 10 µM; 350,000 tested, 0.052% active; AID 588391, 2011;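 active means mean inhibition across replicates of 30% or more, whatever share of single replicates reach that level; inconclusive means mean inhibition below 30% while every single replicate reaches 30%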
# Statin myotox sup: suppressors of statin myotoxicity in C2C12 myotubes, primary screen, cell-based, single point, plate reader; C2C12 myotubes + simvastatin, ATP luminescence, 48 h; scaled: DMSO 0, geranylgeraniol control 100; 330,000 tested, 0.78% active; rescue of ATP level, % at 7.49 µM;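 active means mean ATP rescue above about 67%, or every replicate alone reaching that limit, limit read from the data, passing the limit was not always enough; inconclusive means no clear call, values can overlap the other calls; inactive means mean under the limit and some replicate under it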;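 further: myotubes were challenged with 10 µM simvastatin during compound exposure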
# ERp5 block: inhibitors of ERp5-driven insulin aggregation, primary screen, biochemical, turbidity, absorbance 650 nm, single point; Protein disulfide-isomerase A6 (Homo sapiens), Q15084; 90 min; inhibition, % at 9.99 µM; 350,000 tested, 0.05% active; AID 651711, 2012;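 active means mean replicate inhibition above about 25%, with every replicate also reaching it, limit read from the data, passing the limit was not always enough; inconclusive means only one of those two criteria met; inactive means neither criterion met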
# Target sequence (Q15084 whole entry, looked up): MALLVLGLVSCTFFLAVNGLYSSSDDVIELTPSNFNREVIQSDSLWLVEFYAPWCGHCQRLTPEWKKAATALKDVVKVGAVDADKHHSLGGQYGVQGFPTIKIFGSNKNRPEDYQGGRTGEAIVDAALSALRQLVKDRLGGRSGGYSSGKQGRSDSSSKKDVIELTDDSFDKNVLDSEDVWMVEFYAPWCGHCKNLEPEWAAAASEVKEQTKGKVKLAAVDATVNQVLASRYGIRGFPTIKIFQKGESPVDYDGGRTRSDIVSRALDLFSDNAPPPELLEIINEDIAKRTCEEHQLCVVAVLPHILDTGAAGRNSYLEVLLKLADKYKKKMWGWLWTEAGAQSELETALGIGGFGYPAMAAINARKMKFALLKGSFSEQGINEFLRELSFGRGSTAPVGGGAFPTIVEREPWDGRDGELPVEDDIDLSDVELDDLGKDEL
# F508del corr: F508del CFTR correction, initial screen, CFBE line, single point | AID 720511, 2013 | 350,000 tested, 0.36% active | activity (quench increase), % at 7.58 µM | CFBE cells, YFP halide quenching; stimulated with forskolin plus potentiator P3; % fluorescence drop versus neutral controls;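 active means mean added fluorescence quench of at least 8% versus neutral control, with both replicates also reaching 8%; inconclusive means only one of the mean or replicate conditions met; inactive means mean below 8% and not both replicates reaching 8%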;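 further: cells transiently co-express mutant CFTR-F508del with the halide-sensitive YFP; corrector assay measuring rescue of mutant channel to the surface after 24 h compound exposure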
# DENV2 CPE rescue: inhibitors of DENV2 cytopathic effect, primary screen, cell-based, plate reader, single concentration; DENV2-infected cells, cytopathic effect rescue; CPE inhibition, % at 9.99 µM; 350,000 tested, 1.7% active; AID 651640, 2012; in the data active means CPE inhibition above about 20%, passing the limit was not always enough; inconclusive means no clear call, values can overlap the other calls; tested in BHK-21 cells;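 further: 0% = median of neutral control wells and 100% = median of positive control wells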
# * hit, by the source's call; ? = inconclusive; / = not tested or not shown. Sampled rows, rich in hits. Any-hit rate of the full collection: about 2.3%.
SMILES,Cneo AK release,PDI inh,Statin myotox sup,ERp5 block,F508del corr,DENV2 CPE rescue
COc1ccc(CN(C)C[C@@H]2OCCCC[C@@H](C)Oc3ccc(NS(=O)(=O)c4cccs4)cc3C(=O)N([C@@H](C)CO)C[C@H]2C)cc1,6,/,/,4,-2,27*
C[C@H]1CN([C@@H](C)CO)S(=O)(=O)c2ccc(C3=CCCC3)cc2O[C@@H]1CN(C)Cc1cccnc1,0,/,-104,2,2,30*
O=S(=O)(NN=C1CCCCC1)c1ccccc1,0,3,115*,2,2,2
C[C@H]1CN([C@@H](C)CO)C(=O)c2cccc(NS(C)(=O)=O)c2O[C@H]1CN(C)Cc1ccccc1,-1,/,27,4,3,14
C[C@@H]1CN([C@H](C)CO)C(=O)c2cc(C3=CCCC3)cnc2O[C@H]1CN(C)C(=O)C1CCOCC1,-2,/,-5,-4,-3,38*
COc1ccc(-c2sc3cc4c(cc3c2C#Cc2cncn2C)OCO4)cc1,0,3,-41,-2,4,34*
COc1ccc2c3c(n(C)c2c1)[C@H](CO)N(C(=O)C1CCCCC1)CC31CCN(C(=O)c2ccncc2)CC1,/,/,/,2,3,7
O=C(CN1C(=O)NC2(CCCC2)C1=O)N1CCN(S(=O)(=O)c2ccccc2[N+](=O)[O-])CC1,-2,-4,21,-7,-2,38*
CC(C)C#Cc1ccc([C@@H]2[C@H](CO)N3C(=O)CN(S(=O)(=O)c4ccccc4)C[C@@H]23)cc1,/,/,/,-1,1,-4
C[C@@H]1CN([C@H](C)CO)C(=O)Cc2cc(NC(=O)CCCCCC(=O)Nc3ccccc3N)ccc2O[C@H]1CN(C)Cc1ccc2c(c1)OCO2,92*,/,19,4,1,-8
O=C(c1cccc(S(=O)(=O)N2CCOCC2)c1)N1CCCC(C(F)(F)F)C1 (stereo not drawn),0,-2,2,15,10*,8
CN(C)C(=O)c1cccc(-c2ccccc2[C@H]2[C@@H](C#N)N(C(=O)C3CCCC3)[C@H]2CO)c1,/,/,/,-2,-1,?
N#CC(Cc1ccccc1OC(F)F)c1nc2ccccc2[nH]1 (stereo not drawn),/,3,/,0,1,25*
CC(C)NC(=O)Nc1ccc2c(c1)CC(=O)N([C@H](C)CO)C[C@H](C)[C@@H](CN(C)S(=O)(=O)c1ccc(Cl)cc1)O2,1,/,-7,3,-2,-6
O=C(OC[C@@H]1[C@H]2c3ccccc3OC1(CO)N=C1SCCCN12)c1ccccc1,9,/,/,3,2,3
Oc1ccccc1C=NCC(O)c1ccccc1 (stereo not drawn),0,1,/,-5,-1,76*
C[C@H](CO)N1C[C@H](C)[C@@H](CN(C)Cc2ccc(Cl)c(Cl)c2)Oc2ccc(NC(=O)CCCCCC(=O)Nc3ccccc3N)cc2CC1=O,/,/,/,2,2,-6
CC(C)NC(=O)N(C)C[C@@H]1Oc2c(NC(=O)CCCCCC(=O)Nc3ccccc3N)cccc2C(=O)N([C@@H](C)CO)C[C@H]1C,/,/,/,3,0,25*
C[C@@H]1CCCCO[C@H](CN(C)C(=O)Nc2ccc(C(F)(F)F)cc2)[C@@H](C)CN([C@H](C)CO)C(=O)c2cc(NS(=O)(=O)c3ccc(F)cc3)ccc2O1,4,/,/,-1,1,21*
O=C(C[C@@H]1C=C[C@H](NC(=O)Nc2ccccc2)[C@H](CO)O1)NCc1cccc(F)c1,1,/,-3,-1,1,4
C[C@@H]1CN([C@@H](C)CO)C(=O)c2cc(-c3ccc(C#N)cc3)cnc2O[C@H]1CN(C)C(=O)c1ccccc1,-4,/,9,-4,0,-2
COCCNC(=O)C[C@H]1CC[C@H]2[C@H](COc3ccc(NC(=O)Cc4ccccc4)cc3C(=O)N2C)O1,-3,/,7,1,-3,0
